Results on 7 molecules are retold here after ChEMBL document CHEMBL1148185, “New cyanocyclines from a cyanide-treated broth of Streptomyces lusitanus” (1993).

Common to all, as to type: functional
One test deals with Klebsiella pneumoniae. Briefly: Antibacterial activity against Klebsiella pneumoniae A-''AD'' after 16 to 20 hrs. In short, it runs like this: (§1)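 Broth microdilution MIC. Bacteria grown in brain heart infusion (BHI) broth at 37° for 24 h, then subcultured into fresh BHI for 8 h. Cultures diluted in 0.9% NaCl to McFarland 0.5 (ca. 10^8 cfu/ml), then diluted 20-fold in BHI. Two-fold antibiotic dilution series; 50 μl drug plus 50 μl culture per well. Incubated at 37° for 16–20 h.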

In a further test the test system is Bacillus subtilis. Briefly: Antibacterial activity against Bacillus subtilis ATCC 6633 after 16 to 20 hrs. An outline of the steps: as §1
The test system of another test is Proteus vulgaris. Kind of test: Antibacterial activity against Proteus vulgaris after 16 to 20 hrs. An outline of the steps: as §1
In another test the test system is Enterococcus faecalis. Kind of test: Antibacterial activity against Streptococcus faecalis ATCC 29212 after 16 to 20 hrs. An outline of the steps:
as §1

In another test the test system is Escherichia coli. Kind of test: Antibacterial activity against Escherichia coli ATCC 10536 after 16 to 20 hrs. An outline of the steps: as §1
The test system of the next test is Micrococcus luteus. Briefly: Antibacterial activity against Micrococcus luteus ATCC 4698 after 16 to 20 hrs. An outline of the steps:
as §1

For a further test, the system named is Serratia marcescens. Kind of test: Antibacterial activity against Serratia marcescens ATCC 13880 after 16 to 20 hrs. An outline of the steps:
as §1

Converted amounts (≈) assume the structure as drawn. The source made the active and inactive calls. The rule behind the calls is not given here.

With `COC1=C(C)C(=O)C2=C(C1=O)[C@@H](CO)N1[C@H]3[C@@H]4[C@@H](C[C@H]([C@H]1C#N)N4C)[C@H](C#N)N(CCO)[C@@H]23` [CYANOCYCLINE D], the MIC (usually the least concentration at which growth counts as inhibited) stood at 0.125 µg/mL (≈ 0.276 µM) against Klebsiella pneumoniae; 0.061 µg/mL (≈ 0.135 µM) in the test on Bacillus subtilis; 0.5 µg/mL (≈ 1.1 µM) against Proteus vulgaris; 0.25 µg/mL (≈ 0.551 µM) against Enterococcus faecalis; 0.5 µg/mL (≈ 1.1 µM) in the test with Escherichia coli; 0.125 µg/mL (≈ 0.276 µM) with Micrococcus luteus. The MIC with Serratia marcescens worked out at 0.25 µg/mL (≈ 0.551 µM).
For the molecule `COC1=C(C)C(=O)C2=C(C1=O)[C@@H](CO)N1[C@H]3[C@H]4N[C@H](C[C@H]4[C@@H]4OCCN4[C@@H]23)[C@@H]1O`, the result with Klebsiella pneumoniae, in the test on Bacillus subtilis, with Proteus vulgaris, in the test on Enterococcus faecalis, in the test with Escherichia coli and in the test on Micrococcus luteus was Active. The result in the test on Serratia marcescens was Active.
As for `COc1c(C)c(O)c2c(c1O)[C@@H](CO)N1[C@H]3[C@@H]4[C@@H](C[C@H]([C@H]1C#N)N4C)[C@@H]1OCCN1[C@@H]23`, the outcome in the test with Klebsiella pneumoniae, with Bacillus subtilis, in the test with Proteus vulgaris, in the test with Enterococcus faecalis, in the test with Escherichia coli and in the test on Micrococcus luteus was Active. Further, the result in the test on Serratia marcescens was Active.
As to `COc1c(C)c(OC)c2c(c1OC)[C@@H](CO)N1[C@H]3[C@@H]4[C@@H](C[C@H]([C@H]1C#N)N4C)[C@@H]1OCCN1[C@@H]23`, the outcome with Klebsiella pneumoniae, with Bacillus subtilis, in the test with Proteus vulgaris, in the test on Enterococcus faecalis, in the test on Escherichia coli and in the test with Micrococcus luteus was inactive. Moreover, the outcome in the test with Serratia marcescens was inactive.
Regarding `COC1=C(C)C(=O)C2=C(C1=O)[C@@H](CO)N1[C@H]3[C@H]4N[C@H](C[C@H]4[C@@H]4OCCN4[C@@H]23)[C@H]1C#N` [CYANOCYCLINE B], the MIC against Klebsiella pneumoniae was 0.031 µg/mL (≈ 0.0752 µM); against Bacillus subtilis, 0.016 µg/mL (≈ 0.0388 µM); in the test on Proteus vulgaris, 1 µg/mL (≈ 2.42 µM); against Enterococcus faecalis, 0.25 µg/mL (≈ 0.606 µM); against Escherichia coli it was 0.25 µg/mL (≈ 0.606 µM); in the test on Micrococcus luteus it was 0.063 µg/mL (≈ 0.153 µM). For the same molecule, in the test with Serratia marcescens, the minimum inhibitory concentration (MIC) is 0.5 µg/mL (≈ 1.21 µM).
`COC1=C(C)C(=O)C2=C(C1=O)[C@@H](CO)N1[C@H]3[C@H]4[C@@H](C[C@H]([C@H]1C#N)N4C)[C@@H]1OCCN1[C@@H]23` [CYANOCYCLINE A]: the MIC against Klebsiella pneumoniae amounted to 0.125 µg/mL (≈ 0.293 µM); in the test on Bacillus subtilis, 0.031 µg/mL (≈ 0.0727 µM); in the test on Proteus vulgaris it was 0.25 µg/mL (≈ 0.586 µM); against Enterococcus faecalis it was 0.25 µg/mL (≈ 0.586 µM); in the test with Escherichia coli it was 0.125 µg/mL (≈ 0.293 µM); with Micrococcus luteus, 0.031 µg/mL (≈ 0.0727 µM). In addition, it took 0.5 µg/mL (≈ 1.17 µM) to inhibit growth with Serratia marcescens (MIC).
In the case of `COc1c(C)c(O)c2c(c1O)[C@@H](CO)N1[C@H]3[C@@H]4[C@@H](C[C@H]([C@H]1O)N4C)[C@@H]1OCCN1[C@@H]23`, the outcome with Klebsiella pneumoniae, in the test with Bacillus subtilis, in the test with Proteus vulgaris, with Enterococcus faecalis, with Escherichia coli and in the test on Micrococcus luteus was Active. Also, the result in the test with Serratia marcescens was Active.
